ChEMBL document CHEMBL3865824, “New (E)-1-alkyl-1H-benzo[d]imidazol-2-yl)methylene)indolin-2-ones: Synthesis, in vitro cytotoxicity evaluation and apoptosis inducing studies” (Eur J Med Chem, 2016)
The source made the active and inactive calls. The calls are words filed in the database; no cut-off is given here.

Columns and labels:
[1] = Cytotoxicity against human DU145 cells assessed as reduction in cell viability after 48 hrs by MTT assay; assay type: functional, cell-based; settings: DU-145, 48 h
Method in brief: (§1)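 Cells grown in DMEM or MEM with 10% FBS at 37 °C, 5% CO2. Seeded at 1×10^4 cells/well, incubated 48 h, then exposed to compound for 48 h with vehicle control. MTT (5 mg/mL stock) added for 4 h; formazan dissolved in DMSO, absorbance read at 570 nm. Preliminary screen at 50 µM. Compounds giving >50% inhibition were tested for dose-response curves; IC50 derived by linear regression of % inhibition versus concentration. Mean of three independent experiments in triplicate.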

[2] = Cytotoxicity against human BT549 cells assessed as reduction in cell viability after 48 hrs by MTT assay; assay type: functional, cell-based; settings: BT-549, 48 h; method in brief: as §1
[3] = Cytotoxicity against HGC cells assessed as reduction in cell viability after 48 hrs by MTT assay; assay type: functional, cell-based; settings: Homo sapiens; method in brief: as §1
[4] = Cytotoxicity against human MCF10A cells assessed as reduction in cell viability after 48 hrs by MTT assay; assay type: toxicity, cell-based, MCF-10A; method in brief: as §1
[5] = Selectivity ratio of IC50 for human MCF10A cells to IC50 for human DU145 cells; assay type: ADME, cell-based, MCF-10A; settings: MCF10A cells versus DU145 cells, read-out: Ratio IC50
[6] = Selectivity ratio of IC50 for human MCF10A cells to IC50 for human MDA-MB-231 cells; assay type: ADME, cell-based, MCF-10A; settings: MCF10A cells versus MDA-MB-231 cells, read-out: Ratio IC50
MDA-MB-231 [7] = assay: Inhibition of F-actin polymerization in human MDA-MB-231 cells assessed as disruption of stress fibres at 1 to 4 uM after 12 hrs by rhodamine-phalloidin/hoechst […]-dual staining based confocal microscopic analysis; assay type: cell-based
Method in brief: (§2)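 MDA-MB-231 cells (1×10^6/well) were grown on coverslips for 24 h, then exposed 12 h to 1, 2 and 4 μM. After a PBS wash and fixation in 4% paraformaldehyde, F-actin was stained with rhodamine-phalloidin and nuclei with Hoechst […]. Slides were mounted in anti-fade reagent and imaged by confocal microscopy (20× objective).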

MDA-MB-231 [8] = assay: Inhibition of F-actin polymerization in human MDA-MB-231 cells assessed as decrease in protein extension at 1 to 4 uM after 12 hrs by rhodamine-phalloidin/hoechst […]-dual staining based confocal microscopic analysis; assay type: cell-based; method in brief: as §2
[9] = Cell cycle arrest in human MDA-MB-231 cells assessed as accumulation at S phase at 2 uM after 24 hrs by propidium iodide staining based FACS analysis (reference value: 24.6 %); assay type: functional
Method in brief: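 MDA-MB-231 at 1×10^6 cells/well treated with 1, 2 or 4 µM for 24 h, with a DMSO control. Cells harvested by trypsin, washed with PBS and fixed in 70% ethanol for 30 min at 4 °C. Stained 15 min at room temperature in the dark with PI buffer containing Triton X and DNase-free RNase A. Analysed by flow cytometry; G0/G1, S and G2/M fractions quantified.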

MDA-MB-231 [10] = assay: Induction of apoptosis in human MDA-MB-231 cells assessed as formation of horse-shoe shaped nuclei at 2 uM after 24 hrs by AO/EB-dual staining based fluorescent microscopic analysis; assay type: functional, cell-based
Method in brief: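 MDA-MB-231 plated at 1×10^6 cells/mL and treated at 1, 2 or 4 µM, with a DMSO control. Incubation time is given as 48 h in the methods and 24 h in the figure legend. AO and EB added at 10 µg/mL each. Cells viewed within 10 min by fluorescence microscopy (excitation 488 nm, emission 550 nm) at 200×.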

MDA-MB-231 [11] = assay: Induction of apoptosis in human MDA-MB-231 cells assessed as formation of condensed nuclei at 1 to 4 uM after 24 hrs by DAPI dye-based fluorescent microscopic analysis; assay type: functional, cell-based
Method in brief: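 MDA-MB-231 grown at 1×10^6 cells/well in 6-well plates and treated at 1.0, 2.0 or 4.0 µM for 24 h, with untreated controls. Cells washed twice with PBS, fixed in 4% paraformaldehyde and stained with 10 µg/mL DAPI. Nuclei examined by fluorescence microscopy (excitation 359 nm, emission 461 nm) at 200×.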

MDA-MB-231 [12] = assay: Induction of apoptosis in human MDA-MB-231 cells assessed as loss of mitochondrial membrane potential at 1 uM after 24 hrs by rhodamine-123 -based spectrofluorometric analysis relative to control; assay type: functional
Method in brief: (§3)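 MDA-MB-231 cells were plated at 5×10^5 cells/mL in 6-well plates, left to adhere overnight, then treated 24 h at 1, 2 and 4 μM. Cells were trypsinized, washed in PBS and loaded with rhodamine-123 (10 μg/mL) in PBS for 30 min at room temperature. After two PBS washes, fluorescence was read by spectrofluorometer (ex 480/em 530 nm). Loss is expressed against control; three independent experiments in triplicate.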

MDA-MB-231 [13] = assay: Induction of apoptosis in human MDA-MB-231 cells assessed as loss of mitochondrial membrane potential at 2 uM after 24 hrs by rhodamine-123 -based spectrofluorometric analysis relative to control; assay type: functional; method in brief: as §3
MDA-MB-231 [14] = assay: Induction of superoxide production in human MDA-MB-231 cells after 48 hrs by mitoSOX red-probe based fluorescent microscopic analysis; assay type: functional, cell-based
Method in brief: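 Cells were seeded at 1×10^5/well in 24-well plates and left to adhere overnight, then treated at different concentrations (methods: medium removed after 24 h; legend: 48 h treatment). After a PBS wash, cells were loaded with MitoSOX Red in HBSS for 15 min at 37 °C, washed three times with PBS and imaged by fluorescence microscopy against DMSO control.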

MDA-MB-231 [15] = assay: Induction of apoptosis in human MDA-MB-231 cells assessed as increase in cleaved PARP expression after 24 hrs by Western blot analysis; assay type: functional, cell-based
Method in brief: (§4)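 MDA-MB-231 treated at 1, 2 or 4 µM for 24 h. Whole-cell extracts prepared in RIPA buffer. Blots probed with rabbit anti-caspase-3, anti-Bcl2 and anti-β-actin (1:1000) and anti-Bax (1:500), then HRP secondaries and ECL detection. Membranes stripped and reprobed. Bands quantified by densitometry as fold change versus control. Mean ± SEM, n=3.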

MDA-MB-231 [16] = assay: Induction of apoptosis in human MDA-MB-231 cells assessed as decrease in Bcl2 expression after 24 hrs by Western blot analysis; assay type: functional, cell-based; method in brief: as §4
MDA-MB-231 [17] = assay: Induction of apoptosis in human MDA-MB-231 cells assessed as viable cells at 1 uM after 24 hrs by Annexin V-FITC/propidium iodide-staining based FACS analysis (reference value: 89.5 %); assay type: functional; settings: MDA-MB-231, 24 h, read-out: Activity
MDA-MB-231 [18] = assay: Induction of apoptosis in human MDA-MB-231 cells assessed as late apoptotic cells at 4 uM after 24 hrs by Annexin V-FITC/propidium iodide-staining based FACS analysis (reference value: 3.6 %); assay type: functional
[19] = Cytotoxicity against human DU145 cells assessed as growth inhibition at 50 uM after 48 hrs by MTT assay relative to control; assay type: functional; settings: DU-145, 48 h, read-out: GI; method in brief: as §1
[20] = Cytotoxicity against HGC cells assessed as growth inhibition at 50 uM after 48 hrs by MTT assay relative to control; assay type: functional; settings: Homo sapiens, read-out: GI; method in brief: as §1

For CC(C)n1c(/C=C2/C(=O)Nc3ccc(Br)cc32)nc2ccccc21, the IC50 [1] was 7.5 µM, the IC50 [2] was 13.7 µM and the IC50 [3] was 12.4 µM. The IC50 at 48 h [4] was 56.9 µM, the selectivity ratio [5] was 8 and the selectivity ratio [6] was 17. For the same molecule, the inhibition (MDA-MB-231 [7]) was “Active”, the inhibition (MDA-MB-231 [8]) was “Active” and the Activity [9] was 17.7%. For the same molecule, the Activity (MDA-MB-231 [10]) was “Active”, the Activity (MDA-MB-231 [11]) was “Active” and the Activity (MDA-MB-231 [12]) was 25.2%. For the same molecule, the Activity (MDA-MB-231 [13]) was 32.5%, the Activity (MDA-MB-231 [14]) was “Dose-dependent effect” and the Activity (MDA-MB-231 [15]) was “Dose-dependent effect”. The Activity (MDA-MB-231 [16]) was “Dose-dependent effect”, the viability at 1 µM (MDA-MB-231 [17]) was 83.3% and the Activity (MDA-MB-231 [18]) was 7.1%. For the same molecule, the inhibition of growth at 50 µM [19] was greater than 50% and the inhibition of growth at 50 µM [20] was greater than 50%.
